Experimental data: ChEMBL document CHEMBL4513216, “Probing the Open Global Health Chemical Diversity Library for Multistage-Active Starting Points for Next-Generation Antimalarials” (ACS Infect Dis, 2020)

Assay: Toxicity liver stage against HepG2, at 10uM
Format: cell-based
Parameters: test concentration 10 uM, cell line HepG2-A16-CD81EGFP
Conditions: human, HepG2-A16-CD81EGFP cells; read-out: INHIBITION
Outline: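 Uninfected HepG2-A16-CD81EGFP cells, 3 × 10^3 per well, 1536-well, plated on prespotted compound at 10 μM final, parasite-free screening media added to match infected plates; puromycin 10 μM positive, DMSO 0.5% negative; run in parallel with 48 h PbLuc assay at 37 °C, 5% CO2; viability by CellTiter-Glo luminescence, normalized to controls.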

In order of falling cytotoxicity at 10 µM:
1. O=C(NCC(F)(F)F)C1CSCN1S(=O)(=O)c1cccc(F)c1 (stereo unspecified)  18.7%
2. COCCCNC(=O)CN1CCOC(c2ccccc2)C1 (stereo unspecified)  18.6%
3. Nc1nnc(SCC(=O)NCC(O)c2ccccc2)s1 (stereo unspecified)  12%
4. CN(C)S(=O)(=O)N1C[C@H]2CCC[C@@]2(COc2cccnc2)C1  11.8%
5. Cc1occc1C(=O)N1CC[C@@H]2[C@@H](CO[C@H]2CNS(C)(=O)=O)C1  11.3%
6. CN(C)c1ccc(-c2ccnc3c2ccn3C)nn1  10.9%
7. O=C(NC1CCCC1)c1cnn2c(-c3ccco3)ccnc12  10.2%
8. O=C(C1CCC2(CCN(c3nncs3)CC2)C1)N1CCCC1 (stereo unspecified)  9.43%
9. OCC1(NCc2cnc(-c3ccccn3)s2)CCOCC1  9.32%
10. CCn1nc(C(C)C)cc1C(=O)N1CCOc2ccc(OC)cc21  9.27%
11. CC1CCc2nn(CCNC(=O)c3ccco3)c(=O)cc2C1 (stereo unspecified)  9.15%
12. Cc1noc(C)c1CNCC1COCc2c(-c3ccoc3)nnn2C1 (stereo unspecified)  8.85%
13. COc1cc(C2SCC(=O)Nc3[nH]ncc32)cc(OC)c1OC (stereo unspecified)  8.49%
14. COC(=O)N1CC2(CCNCC2)c2cc(Cl)ccc21  7.71%
15. O=C(c1cc(C2CC2)n[nH]1)N1C[C@H]2CC[C@](O)(c3ccccc3F)[C@H]2C1  7.66%
16. C=C(C)CN(CC)C(=O)c1cc(Cl)ccc1NS(C)(=O)=O  7.17%
17. Cc1cc(CS(=O)(=O)N(C)C(C)c2ccc(F)cc2)on1 (stereo unspecified)  6.72%
18. Cc1cc(C)n(CC2CCCCN2CC(=O)Nc2cccnc2)n1 (stereo unspecified)  6.46%
19. O=C(c1coc2ccccc12)N1CCCC(O)(CO)CC1 (stereo unspecified)  6.41%
20. OC1(CN2CCC(Oc3cccnc3)CC2)CNCCOC1 (stereo unspecified)  5.92%
21. CCOc1ccc(CN2C(=O)CC(CC)(CC)C2=O)nc1  5.73%
22. O=C(NC1CC1)c1ccccc1NCc1cn2cccnc2n1  5.38%
23. CCC(C)NS(=O)(=O)Cc1cccc(NC(=O)C(C)C)c1 (stereo unspecified)  5.36%
24. CC(NC(=O)Nc1cccnc1N1CCOCC1)c1ccncc1 (stereo unspecified)  5.28%
25. CCc1nc2n(n1)CCCC2NC(=O)Nc1ccc(SC)c(F)c1 (stereo unspecified)  5.08%
26. CCN(CC)CCN1CC[C@H]2OCC[C@@]2(C(=O)N2CCOCC2)C1  4.64%
27. CCC(C)c1noc(C2CCN(C(=O)c3ccccn3)CC2)n1 (stereo unspecified)  4.59%
28. Cc1nc(CN2CCC3(CCN(c4cnn(C)c4)C3=O)C2)cs1 (stereo unspecified)  4.15%
29. COCCN(Cc1ccco1)Cc1nc(-c2ccc(C)c(F)c2)no1  3.68%
30. Cc1noc(C)c1CN1CCCC1C(=O)OCc1ccccc1 (stereo unspecified)  3.23%
31. COCCCC1CCCCN1Cc1cn2cc(C)ccc2n1 (stereo unspecified)  3.21%
32. COc1cc(C(=O)N2C[C@@H]3CC[C@H]2CN(Cc2cscn2)C3)ccn1  3.2%
33. Cc1cc(C(=O)N2CCc3nc(C4CCCN4)ncc3C2)cs1 (stereo unspecified)  2.56%
34. CCCN(Cc1nnnn1C1CC1)CC1COc2ccccc2O1 (stereo unspecified)  2.04%
35. CC(CS(C)(=O)=O)N(C)C(=O)NCCCc1ccc(Cl)cc1 (stereo unspecified)  1.8%
36. Cn1c(C(F)(F)F)nn(CCNC(=O)c2nc3ccccc3s2)c1=O  1.79%
37. Cc1cnc(C)c(-c2cc(O)c3c(c2)CN(Cc2nccs2)CCO3)n1  1.69%
38. CN(C)CC(=O)N1CCc2sc(C(=O)NCC3CC3)cc21  1.68%
39. O=C(CCNC(=O)c1ccoc1)Nc1c(F)cccc1F  1.35%
40. COCC(=O)NC[C@H]1C[C@@H]2CCN1C[C@@H]2c1cc(-c2cccs2)nn1C  1.23%
41. Cc1ccc2c(c1)c(C)cc(=O)n2CCCN  1.14%
42. CC(C)n1c(=O)[nH]c2cn(-c3ccc(Br)cc3)c(=O)n21  0.843%
43. Cc1cc(C)n(CC2CCCCN2CC(=O)Nc2nnc(C)s2)n1 (stereo unspecified)  0.668%
44. CCC(=O)Nc1cccc(OCC(=O)N2CC=CC2C(C)C)c1 (stereo unspecified)  -0.115%
45. CCc1ncc(C(=O)N2CCCC(c3nccn3CCOC)C2)cn1 (stereo unspecified)  -0.262%
46. CC(C)(C)OC(=O)NCC1CCCCN1Cc1cccnc1 (stereo unspecified)  -0.502%
47. Cc1nnc(CN(Cc2ccco2)Cc2cccc3c2OCO3)n1C  -0.535%
48. CC(C)NC(=O)Cn1cc(-c2ccccc2)cn1  -0.577%
49. O=C(NC1CC1)N1CCc2ncnc(-c3ccncc3)c2CC1  -1.04%
50. CCCNC(=O)CN1CCC(NCc2csc(C(C)C)n2)CC1  -1.4%
51. CSc1cccc(CC(=O)N[C@@H]2CCNC[C@H]2O)c1  -1.72%
52. COc1ccc(OCc2nc(C(=O)N3C[C@H](O)[C@@H](N(C)C)C3)co2)cc1  -1.74%
53. CN(Cc1nncn1C)c1nccc(N2CCC(O)CC2)n1  -1.78%
54. Cc1c(S(=O)(=O)NC2CC2)cc2c(C)cc(=O)n3c2c1CCC3  -1.95%
55. CC(C)c1nc(CN2CCN(C(=O)Cc3ccccc3Cl)CC2)no1  -1.96%
56. Cc1ccc(C(=O)N2CCc3ccc(=O)n(CCN(C)C)c3CC2)o1  -2.16%
57. COC(=O)NCCCn1ccnc1-c1ccccc1  -2.27%
58. COc1ccc(CCNC(=O)C2CCOC2)c(Cl)c1 (stereo unspecified)  -2.27%
59. CC(C)c1nsc(N2CCS(=O)(=O)CC2)n1  -2.41%
60. Cn1nccc1C(=O)N1CCCN(CCCc2ccccc2)CC1  -2.45%
61. Cc1nc(-c2cccc(C#N)c2)nn1CC1(O)CCCCC1  -2.62%
62. CN(Cc1nc(-c2cccnc2)no1)C(=O)c1cccn1C  -2.85%
63. Cc1ncnc2c1CCN(c1cc(C(F)(F)F)ncn1)CC2  -2.96%
64. CN1CCC2(Cc3ccccc3CN(C(=O)c3ccc(Cl)cc3)C2)C1 (stereo unspecified)  -3.12%
65. CC(Cn1ccnc1)NC(=O)NCCc1cccs1 (stereo unspecified)  -3.16%
66. CN1CCC(Cc2noc(-c3cn(Cc4ccccc4Cl)nn3)n2)CC1  -3.28%
67. Cc1cc(N2CCC(O)(CN(C)C(=O)CCN)CC2)c2cnccc2n1  -3.3%
68. CN1CC(C(=O)NC(C)(C)C)CC1=O (stereo unspecified)  -3.36%
69. COCC(=O)N1CCC(c2cc(-c3ccc(C)cc3)n[nH]2)C1 (stereo unspecified)  -3.39%
70. CCCN1CCC2(CC1)COc1ccccc1S(=O)(=O)N(CC1CC1)C2  -3.43%
71. CC(C)Oc1cccc(C(=O)Nc2nncs2)c1  -3.49%
72. CC(=O)N1CC[C@H]2CC(=O)N(Cc3ccc4c(c3)OCO4)CC[C@H]2C1  -3.91%
73. c1cc(CN2CCC3(CC2)COC(COCC2CC2)C3)co1 (stereo unspecified)  -4.19%
74. COc1ccc(CN2CCC3(CC2)CCN(CCN(C)C)C3=O)cc1  -4.25%
75. COCCNC(=O)CCNc1ccc(Cl)cn1  -5.22%
76. COc1cccc(COCC(=O)N2CCN(CC(C)(C)O)CC2)c1  -5.64%
77. Cc1cccc(CN2C[C@@H]3COC[C@]3(CNC(=O)c3cccn3C)C2)n1  -5.64%
78. Cc1nc(CN2CCCn3c(nc(Cn4ccnc4)cc3=O)C2)cs1  -5.67%
79. CCCc1nc(C)c(C(=O)NS(=O)(=O)c2cccnc2)s1  -5.8%
80. COCCN1CC2(CCC1=O)CCN(Cc1nnc(C)o1)CC2  -5.81%
81. CCc1c(C(=O)NC2CCS(=O)(=O)C2)cnn1-c1ccc(C)cc1 (stereo unspecified)  -5.94%
82. CC(C)CCN1CCN(C(=O)c2c[nH]c(=O)[nH]2)CC1  -6.49%
83. COCc1ccccc1C(=O)NCC(O)c1ccc(Cl)s1 (stereo unspecified)  -6.63%
84. Cc1nnc(CN2CCC3(CCC(=O)N(C4CC4)C3)CC2)o1  -6.68%
85. CN(C)CC1CSCCCN1S(=O)(=O)c1ccc(C(F)(F)F)cc1 (stereo unspecified)  -6.71%
86. CC(C)c1noc(CN2CCN(C(=O)c3cc(Cl)ccc3F)CC2)n1  -6.8%
87. O=C(NCCn1ccnc1)N1CCN(Cc2cccs2)CC1  -7.49%
88. Cn1ccnc1CN1CCC2(CC1)CC(Nc1ccccn1)CO2 (stereo unspecified)  -7.97%
89. Cc1ccc(NC(=O)CCc2ccco2)cc1N1CCOC1=O  -8.43%
90. CCOCC(=O)N1C[C@@H](NC(C)=O)[C@H](c2ccc(OC)cc2)C1  -9.44%
91. Cc1nc(CN2CCCN(C(=O)c3cnccn3)CC2)cs1  -9.51%
92. CN(C)c1cccc(C(=O)N2CCCC2c2ncc3c(n2)CCNC3)c1 (stereo unspecified)  -9.97%
93. CCc1nc(-c2cccc(C(=O)O)c2)no1  -10%
94. CCN1C(=O)C(C)(C)c2cc(NC(=O)c3ccco3)ccc21  -10.2%
95. Cc1nc(C)n(CC2CCCN(CC(=O)NC3CCOCC3)C2)n1 (stereo unspecified)  -11.8%
96. NC(=O)Cc1ccc(OCc2noc(C(=O)N3CCCC3)n2)cc1  -13.6%
97. NC(=O)c1c(SCCN2CCCCC2)sc2c(O)cc(=O)[nH]c12  -13.7%
98. CC1CCN(c2nc3cn(C4CCS(=O)(=O)C4)c(=O)c-3c[nH]2)CC1 (stereo unspecified)  -14.2%
99. Cc1ccc(NC2CCN(C(=O)c3ccco3)CC2)nn1  -14.3%
100. CCN1CC[C@@]2(C(=O)N(C)C)CCN(C(=O)NC(C)C)CC[C@@H]12  -15.2%
101. OC(CNCCn1cccn1)COc1ccc(F)cc1 (stereo unspecified)  -16.6%
102. Cc1ccc(CNc2nc(O)cc(C3CC(=O)N(C)C3)n2)cc1 (stereo unspecified)  -17.8%
103. Cc1ccccc1CNC(=O)C1CCN(Cc2nccn2C)CC1  -17.9%
104. COc1cccc(S(=O)(=O)CCN2CCn3c(C)nnc3C2)c1  -18.7%
105. CCSc1nnc(CCNC(=O)OC(C)(C)C)o1  -25.9%
106. O=C1NC2(CCN(C(=O)c3ccnnc3)CC2)CC1c1ccccc1 (stereo unspecified)  -113%
107. COCCN1C[C@@H]2OCCN(c3ccnc(N(C)C)n3)[C@@H]2C1  -118%
108. Cc1cccc(C)c1OCCNC(=O)CNC(=O)C1CCCC1  -122%
109. O=C(NCC1CC1)C1CCC2(CN(C(=O)c3ccno3)C2)O1 (stereo unspecified)  -138%
110. COc1ccccc1C(C)(C)NC(=O)Nc1ccc(F)c(C(N)=O)c1  -145%
111. CCc1cc(C(=O)N2CCC3(CCCN(CCOC)C3=O)C2)cs1 (stereo unspecified)  -146%
